Type in all cases: cell-based
The test system of data set [1] is THP-1. Description: Induction of type-1 IFN signalling in human THP-1 cells assessed as increase in type-1 interferon-induced ISG54-ISRE promoter activity by measuring increase in transcriptional activity of luciferase reporter gene at 40 uM by secreted luciferase reporter gene assay relative to control. The settings on record: filed as activator. The essentials: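 THP-1 monocytes carry an ISRE reporter (ISG54 minimal promoter with five ISRE elements) that drives a secreted luciferase. Each compound was tested at 40 μM. Luminescence was read and expressed as relative units normalized to a DMSO control, as mean ± standard deviation.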

The subject of data set [2] is THP-1. Description: Induction of type-1 IFN signalling in human THP-1 cells assessed as increase in IFN-stimulated IFNbeta mRNA expression at 50 uM by qPCR analysis. The settings on record: filed as activator.
The test system of data set [3] is THP-1. Description: Induction of type-1 IFN signalling in human THP-1 cells assessed as increase in IFNbeta secretion at 20 uM by ELISA. To be noted: filed as activator. The procedure, abridged: (§1)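 IFNβ and IP-10 released extracellularly from treated THP-1 cells were quantified by ELISA.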
Data set [4] deals with THP-1. Put plainly: Induction of type-1 IFN signalling in human THP-1 cells assessed as increase in IP-10 secretion at 20 uM by ELISA. The settings on record: filed as activator. The essentials: as §1
For data set [5], the system named is THP-1. Description: Cytotoxicity against human THP-1 cells assessed as cell viability at 2.5 to 40 uM. To be noted: thp-1, 40 µM, dose 2.5-40 µM. The essentials: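 THP-1 viability was tested across a range of treatment concentrations up to 40 µM, alongside the ISRE reporter dose-response.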
For data set [6], the system named is THP-1. Put plainly: Induction of type-1 IFN signalling in human THP-1 cells assessed as increase in IFN-stimulated IFIT3 mRNA expression at 50 uM by qPCR analysis. To be noted: filed as activator.
Data set [7] is described as follows: Cytotoxicity against human THP-1 cells assessed as cell viability at 40 uM relative to control. The settings on record: read-out: Activity. The procedure, abridged:
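THP-1 viability was measured in parallel with the ISRE reporter readout after treatment with 40 μM of each compound. Results are given as mean ± standard deviation.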

In data set [8] the test system is THP-1. Put plainly: Induction of type-1 IFN signalling in human THP-1 cells assessed as increase in IFN-stimulated IRF7 mRNA expression at 50 uM by qPCR analysis. The settings on record: filed as activator.
Data set [9] deals with THP-1. Description: Induction of type-1 IFN signalling in human THP-1 cells assessed as increase in IFN-stimulated CXCL10 mRNA expression at 50 uM by qPCR analysis. To be noted: filed as activator.
The test system of data set [10] is THP-1. Description: Induction of type-1 IFN signalling in human THP-1 cells assessed as increase in IFN-stimulated OAS1 mRNA expression at 50 uM by qPCR analysis. To be noted: filed as activator.
Data set [11] is described as follows: Induction of type-1 IFN signalling in human THP-1 cells assessed as increase in type-1 IFN-induced ISG54-ISRE promoter activity by measuring increase in transcriptional activity of luciferase reporter gene by secreted luciferase reporter gene assay. The essentials: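 The THP-1 secreted-luciferase ISRE reporter (ISG54 minimal promoter plus five ISREs) was tested across a dose range. Luminescence was read as fold change over control. EC50 was calculated and Emax was interpolated from the dose-response curve.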

In ChEMBL document CHEMBL4699581, “Design, synthesis, and biological evaluation of N-arylpiperazine derivatives as interferon inducers” (Bioorg Med Chem Lett, 2020) one finds Activity, viability and EC50 data, which are given here for 25 molecules.

Calls of active or inactive are those of the source. No cut-off for these calls is given here.

With `COc1cc(CC(=O)N2CCN(c3cccc(Cl)c3Cl)CC2)cc(OC)c1OC`, the Activity was 5.2 RU in the data set on THP-1 [1] and “Non-Toxic” in the data set on THP-1 [5]. The result in the data set with THP-1 [2], in the data set with THP-1 [3], in the data set with THP-1 [4], in the data set on THP-1 [6], in the data set with THP-1 [8] and in the data set on THP-1 [9] was Active. In the data set with THP-1 [10], the outcome was Active. For the same molecule, the viability at 40 µM in [7] is 98%. In addition, in [11], the EC50 came to 13.1 µM.

As to `Cc1cc([N+](=O)[O-])ccc1C(=O)N1CCN(c2cccc(Cl)c2Cl)CC1`, the Activity in the data set on THP-1 [1] was found to be 1.4 RU. Further, in [7], the viability at 40 µM stood at 84%.

For `O=C(Nc1cccc(C(F)(F)F)c1)N1CCN(c2cccc(Cl)c2Cl)CC1`, the Activity with THP-1 [1] was 3.3 RU. In data set [7], the viability at 40 µM was 76%.

Regarding `O=C(c1cnccn1)N1CCN(c2cccc(Cl)c2Cl)CC1`, in the data set with THP-1 [1], the Activity amounted to 2.5 RU. Further, the viability at 40 µM in [7] came out at 89%.

Regarding `S=C(Nc1ccc(Cl)cc1)N1CCN(c2cccc(Cl)c2Cl)CC1`, the Activity in the data set with THP-1 [1] was determined as 1.2 RU. In data set [7], the viability at 40 µM was found to be 99%.

With `O=[N+]([O-])c1ccc(NC(=S)N2CCN(c3cccc(Cl)c3Cl)CC2)cc1`, in the data set on THP-1 [1], the Activity stood at 1.1 RU. Further, in data set [7], the viability at 40 µM amounted to 97%.

Take `COc1cc(OC)cc(C(=O)N2CCN(c3cccc(Cl)c3Cl)CC2)c1`: the Activity in the data set on THP-1 [1] was found to be 1.9 RU. Besides, in [7], the viability at 40 µM worked out at 83%.

As to `O=C(Nc1ccc(OC(F)(F)F)cc1)N1CCN(c2cccc(Cl)c2Cl)CC1`, the Activity in the data set on THP-1 [1] amounted to 4.2 RU. For the same molecule, in data set [7], the viability at 40 µM came out at 96%.

Turning to `S=C(Nc1cccc(Br)c1)N1CCN(c2cccc(Cl)c2Cl)CC1`, the Activity with THP-1 [1] was determined as 1.5 RU. Moreover, the viability at 40 µM in [7] amounted to 85%.

`COc1ccc(C(=O)N2CCN(c3cccc(Cl)c3Cl)CC2)cc1`: in the data set on THP-1 [1], the Activity is 3.7 RU. In data set [7], the viability at 40 µM was found to be 81%.

As to `O=C(c1ccc(C(F)(F)F)cc1)N1CCN(c2cccc(Cl)c2Cl)CC1`, the Activity with THP-1 [1] came out at 1.8 RU. Moreover, the viability at 40 µM in data set [7] worked out at 90%.

Take `Fc1ccc(NC(=S)N2CCN(c3cccc(Cl)c3Cl)CC2)cc1`: in the data set with THP-1 [1], the Activity was 1.3 RU. The viability at 40 µM in [7] was 81%.

With `CCCCCCCCCCCCC(=O)N1CCN(c2cccc(Cl)c2Cl)CC1`, the Activity with THP-1 [1] amounted to 1.3 RU. Also, the viability at 40 µM in data set [7] worked out at 89%.

In the case of `O=C(Nc1ccc(C(F)(F)F)cc1)N1CCN(c2cccc(Cl)c2Cl)CC1`, the Activity in the data set on THP-1 [1] was determined as 3.9 RU. Moreover, in data set [7], the viability at 40 µM is 61%.

For `COc1ccc(NC(=O)N2CCN(c3cccc(Cl)c3Cl)CC2)cc1`, the Activity in the data set on THP-1 [1] came out at 3.3 RU. The viability at 40 µM in data set [7] turned out to be 98%.

As to `CC(C)NC(=S)N1CCN(c2cccc(Cl)c2Cl)CC1`, the Activity in the data set on THP-1 [1] worked out at 1.2 RU. Further, in [7], the viability at 40 µM is 84%.

In the case of `O=C(c1cccc(C(F)(F)F)c1)N1CCN(c2cccc(Cl)c2Cl)CC1`, in the data set with THP-1 [1], the Activity turned out to be 2.8 RU. Moreover, the viability at 40 µM in [7] amounted to 105%.

On to `O=C(Cc1cc(F)c(F)cc1F)N1CCN(c2cccc(Cl)c2Cl)CC1`, for which the Activity in the data set on THP-1 [1] came out at 2.8 RU. Also, the viability at 40 µM in data set [7] is 101%.

On to `O=C(Nc1ccc(F)cc1)N1CCN(c2cccc(Cl)c2Cl)CC1`, for which the Activity in the data set with THP-1 [1] came out at 2.1 RU. Also, the viability at 40 µM in [7] amounted to 95%.

In the case of `O=C(c1ccc(Cl)cc1Cl)N1CCN(c2cccc(Cl)c2Cl)CC1`, the Activity in the data set with THP-1 [1] came to 2.3 RU. In addition, in data set [7], the viability at 40 µM was 86%.

As to `COc1cccc(NC(=O)N2CCN(c3cccc(Cl)c3Cl)CC2)c1`, in the data set on THP-1 [1], the Activity came out at 2.7 RU. Further, the viability at 40 µM in data set [7] came to 87%.

As for `O=C(Nc1cccc(OC(F)(F)F)c1)N1CCN(c2cccc(Cl)c2Cl)CC1`, the Activity with THP-1 [1] came to 3 RU. Further, the viability at 40 µM in data set [7] stood at 70%.

As for `O=C(Nc1ccc([N+](=O)[O-])cc1)N1CCN(c2cccc(Cl)c2Cl)CC1`, the Activity in the data set with THP-1 [1] is 1 RU. For the same molecule, in data set [7], the viability at 40 µM turned out to be 90%.

Take `O=C(CCc1ccccc1C(F)(F)F)N1CCN(c2cccc(Cl)c2Cl)CC1`: the Activity in the data set with THP-1 [1] came out at 2.5 RU. In data set [7], the viability at 40 µM worked out at 96%.

On to `S=C(Nc1ccc(Br)cc1)N1CCN(c2cccc(Cl)c2Cl)CC1`, for which the Activity in the data set on THP-1 [1] turned out to be 0.4 RU. Besides, the viability at 40 µM in [7] stood at 46%.
